# Screens as filed in PubChem BioAssay.
# GRIN3A LBD mod – modulators (binders) of human NR3A ligand-binding domain | AID 1259313 | NR3A LBD differential scanning fluorimetry, Tm shift; 0% = protein alone, 100% = glycine-bound protein | Tm shift relative to glycine control, % at 25 µM | 2.5% of 340,000 active;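 active = melting temperature shift of at least 10% of the positive control shift, at one fixed dose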
# MPTP inh – permeability transition pore inhibition | isolated mouse mitochondria, Ca2+ swelling absorbance, 30 min | inhibition, % at 10 µM | 1.4% of 360,000 active | AID 602449;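 active = inhibition of 50% or more, scaled per plate between neutral and stimulator controls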;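 note: 0% = DMSO wells given calcium and 100% = 1 mM EGTA wells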
# UPR CHOP act – apoptotic UPR (CHOP) activation | CHO-CHOP luciferase reporter, luminescence; percent of tunicamycin response over DMSO baseline | activation, % at 10 µM | 0.34% of 330,000 active | AID 449763;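 active = at 10 µM dose, activation of 40% or more, normalized to positive control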;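 note: 100% = tunicamycin at 10 µg/mL and 0% = DMSO alone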
#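 Evaluation: % reporter activation, DMSO baseline versus tunicamycin full activation; System: CHO-CHOP luciferase reporter cell line; Input: 500 cells/well; Incubation: 6 h compound treatment, 37 °C; Measured by: Steady-Glo luciferase luminescence; Dosing: one dose, 10 µM in 0.5% DMSO; Buffer or medium: F12 medium, 10% FBS; Benchmarks: positive tunicamycin 10 µg/mL, negative DMSO alone.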
# UPR XBP1 act – activators of adaptive arm of unfolded protein response (XBP1) | CHO-XBP1 luciferase reporter, IRE1-XBP1 UPR activation, luminescence; percent of tunicamycin response, DMSO as zero | activation, % at 20 µM | 0.33% of 330,000 active;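 active = versus positive control, 20 µM dose yields 30% or more activation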;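 note: 100% = tunicamycin at 10 µg/mL and 0% = DMSO only wells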
#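 Test system: CHO-XBP1 luciferase reporter cells | Buffer or medium: Serum-containing F12 medium, 10% FBS | Schedule: 6 h compound exposure at 37 °C, 5% CO2 | Detection: Steady-Glo luciferase glow luminescence, 10 min after reagent addition | Read-out basis: Activation, % of tunicamycin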
# aDG glyco act – increases alpha dystroglycan glycosylation; Pro5-aDG cells, alpha-DG glycosylation AlphaScreen (IIH6); 0% Pro5, 100% B10-LARGE cell signal; activation, % at 10 µM; 0.22% of 360,000 active;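 active = activation of at least 8% versus controls, or a plate z-score of at least 8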;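 note: Pro5 are CHO cells carrying HIG-tagged alpha-DG that lacks glycosylation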
# CHOP inhibitor – CHOP inhibition in unfolded protein response | CHO-K1 CHOP-promoter luciferase, tunicamycin-induced, 15-18 h | inhibition, % at 10 µM | 3.8% of 220,000 active;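 active = compounds that reduced the stress-induced luciferase reporter signal by more than about 70% of percent inhibition, limit read from the data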;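 note: 0% = tunicamycin plus vehicle and 100% = wells without tunicamycin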
# Starred values were filed as active, the others as inactive; x = not tested or not shown. Most compounds without a hit are left out; they make up all but 5.6% or so of the library.
SMILES,GRIN3A LBD mod,MPTP inh,UPR CHOP act,UPR XBP1 act,aDG glyco act,CHOP inhibitor
COC(=O)c1ccc2nc(-c3cccc(N)c3)cn2c1,-5,2,-8,-7,0,80*
O=S(=O)(c1ccc2ccccc2c1)N1CCN(C(=S)Nc2ccc(F)c(Cl)c2)CC1,19*,29,3,-2,1,18
COc1ccccc1CNC(=O)CNC(=O)c1sc2ccccc2c1Cl,0,0,0,-8,0,x
Cc1nc2ccccc2c(=O)n1NC(=O)Cc1ccc(Br)cc1,0,1,-2,0,0,-4
CCCCOc1cccc(C(=O)Nc2ccc(NC(=O)c3cccs3)cc2)c1,22*,1,1,1,0,x
COc1ccc2oc(C(=O)N(C)Cc3ccc(OC(F)F)cc3)c(C)c2c1,13*,0,2,-4,0,x
COc1cc(/C=C/c2ccc3cccc(O)c3n2)c(Br)cc1O,x,0,19,26,-1,x
O=[N+]([O-])c1cccc(/C=N/n2c(C3CCCCC3)n[nH]c2=S)c1,-3,0,-1,0,0,82*
COc1cc(NC(=O)c2oc3ccccc3c2C)ccc1NC(=O)c1ccco1,24*,0,7,3,0,x
O=C(COC(=O)c1ccc2c(c1)C(=O)N(c1cccc3ncccc13)C2=O)c1ccc(Cl)cc1,1,0,-2,-3,0,87*
O=C(Nc1cccnc1)OCc1ccccc1,-2,0,1,0,0,x
Cc1cc(=O)oc2cc3oc(=O)cc(C)c3cc12,0,0,-1,-3,0,x
O=C(CN1CCN(c2ccc(O)cc2)CC1)Nc1ccc2c(c1)OCCCO2,-1,0,-1,-1,0,x
COc1ccc(Br)cc1C=NNS(=O)(=O)c1ccc(C)cc1,x,1,x,x,0,x
O=C(CCCc1ccccc1)Nc1ccc2c(c1)OCCO2,-1,-2,3,-2,0,-22
Brc1csc(/C=N/Nc2nc3ccccc3s2)c1,22*,34,7,4,0,68
CNc1cc([N+](=O)[O-])ccc1N/C=C/C(=O)c1ccc2c(c1)OCO2,13*,3,0,1,0,23
COc1ccc(OCc2cc(/C=N\NC(=O)c3ccccc3)ccc2OC)cc1,4,-2,0,-3,0,x
CC(=O)Nc1ccc(Nc2ncnc3c2cnn3-c2ccccc2)cc1,19*,0,2,12,1,0
Cc1ccccc1CSCC(=O)c1c(N)n(CC(C)C)c(=O)n(C)c1=O,-13,0,1,-4,3,81*
CC(=O)c1cc(-c2ccccc2)n(CC(=O)NC2CCCC2)c1C,0,-1,-1,0,0,10
Nc1c(N(Cc2ccccc2)C(=O)COc2ccc(F)cc2Cl)c(=O)[nH]c(=O)n1Cc1ccccc1,0,1,0,-2,0,x
CCOC(=O)c1csc(NC(=O)c2ccc(S(=O)(=O)N(C)C)cc2)n1,1,0,0,-4,0,16
CC(C)n1nnnc1C1c2ccccc2C(=O)N1C1CC1 (stereo not given),x,1,x,x,0,x
NC(=O)c1nsc(C(=O)N(c2ccc3c(c2)OCCO3)C(C(=O)NCC2CCCO2)c2ccc(F)cc2)c1N (stereo not given),0,0,1,-7,0,x
SMILES,GRIN3A LBD mod,MPTP inh,UPR CHOP act,UPR XBP1 act,aDG glyco act,CHOP inhibitor
CCc1cccc(NC(=O)c2ccc(NS(=O)(=O)c3c(C)noc3C)cc2)c1,29*,0,1,-2,0,24
CCc1nc2ccc(C(=O)NCCCn3ccnc3)cn2c1N(C)C(=O)COc1ccccc1,x,0,x,x,0,x
O=C1NC[C@H](CCCCN2C[C@H](Cc3ccc(O)cc3)N(CCc3ccc(O)cc3)C(=O)C2=O)N(CCc2ccccc2)C1=O,x,-1,x,x,0,x
CCOC(=O)c1sc(=S)n(C)c1NC(=O)c1ccccc1,16*,2,3,-2,0,5
CC1=C(C(=O)N(C)C)CC(CC(=O)NCc2ccco2)C(=O)N1Cc1ccccc1 (stereo not given),x,-1,x,x,0,x
CC1=NN(c2ccc(C(=O)O)cc2)C(=O)/C1=C\c1ccc(OC(=O)c2cccs2)cc1,14*,-1,0,1,0,1
Cc1noc(C)c1C(=O)OCC(=O)/C=C1/N(C)c2ccccc2C1(C)C,-1,-1,x,x,0,x
CC(C)=C1C2CCC1C(C(=O)NCc1ccccc1)C2C(=O)O (stereo not given),-1,0,1,0,0,82*
CCOc1ccc(NC(=S)NC(=O)c2c(Cl)c(C)nn2C)c([N+](=O)[O-])c1,2,2,2,-3,0,73*
Cc1ccc(-c2cc(-c3ccccc3)c(C#N)c(N)n2)o1,-9,0,2,-1,0,95*
COc1ccccc1C(CNC(=O)c1cccc(S(=O)(=O)N2c3ccccc3CC2C)c1)N(C)C (stereo not given),0,-2,x,x,0,x
Cc1ccc(OCC(=O)N(C)CC(=O)Nc2cccc(F)c2)cc1,8,-1,2,-3,0,x
COc1cc(C2(C)SCCCS2)cc(OC)c1OC,x,1,x,x,0,x
CCc1nc2ccccc2c(C(=O)OCC(=O)Nc2cccc(S(=O)(=O)N3CCOCC3)c2)c1C,10,-1,3,8,0,31
Cc1[nH]n(-c2ccc([N+](=O)[O-])cc2)c(=O)c1C=NCCc1c[nH]c2ccccc12,27*,1,3,4,0,51
CCOC(=O)c1ccc(N2C(=O)c3n[nH]c(-c4ccco4)c3C2c2cccc([N+](=O)[O-])c2)cc1 (stereo not given),24*,-17,2,1,0,71*
COc1cc2c(cc1OC)[C@@H](c1ccccc1)CN(C)CC2,x,x,x,x,x,39
CC(=O)N[C@@H](Cc1c[nH]c2ccccc12)C(=O)OCC(=O)Nc1ccc2c(c1)OCO2,12*,-2,x,x,0,x
O=C(CCSc1ccccc1)Nc1ccc(OCc2ccccc2)cc1,-8,1,0,4,0,75*
CCCC(=O)NC(c1ccc(C)cc1)c1ccc2cccnc2c1O (stereo not given),-1,1,16,-2,0,x
CC(C)CCn1c(O)c(N=NC(=O)c2ccco2)c2ccccc21,2,0,1,5,0,83*
COc1ccc(C(CNC(=O)c2oc3cc(Br)ccc3c2C)N2CCCCC2)cc1 (stereo not given),4,2,5,-5,0,x
COC(=O)c1ccc(N2CCOCC2)c(NC(=O)Nc2cccc(OC)c2)c1,-1,1,-1,-1,0,33
